B1: tRNA (parent)
chain: GUUCCGUUGGCGUAAUGGUAACGCGUCUCCCUCCUAAGGAGAAGACUGCGGGUUCGAGUCCCGUACGGAACG

Variants at the floor of the assay were thinned out. Where only a bound is given, the exact number is not on record here.

In this series the parent is B1. The series can be described thus: yeast fitness relative to wild type (ratio to wild type); higher = fitter; tRNA-Arg(CCU), competitive growth, 37 C, YPD. In a few lines: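 The tRNA-Arg(CCU) gene variants were made by chemical synthesis with a 3% per-site mutation rate at 69 sites and inserted at the native genomic locus of Saccharomyces cerevisiae. After pooling, the strains were competed in YPD at 37°C for 24 hours in six parallel replicates. Gene amplicons from the start population and each end population were read by 100-nucleotide paired-end sequencing, and Darwinian fitness relative to wild type was taken from genotype frequency changes. Genotypes needed ≥ 100 starting reads, and estimates < 0.5 were set to 0.5.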
For the variant GUUCCGUUGGCGUUAUGGUAACGGGUCUCCCUCCUAAGGAAAAAACUGCGGGAUCGAGUCCCGUAUGCAACG [A14U C24G G41A G44A U53A C66U G68C], the yeast fitness was no more than 0.5. For GUUCCGUUGGCGUUAUGGUAACGCGUCUCGCUCCUAAGGAGAAGACUGCGCGUUCGAGUCCCGUACGGAACG [A14U C30G G51C], the yeast fitness was no more than 0.5.

For GUUCCGUUGGCGUUAUGGUAACGCGUGUCCCUCCUAAGGAGAAGACUGCGGAUUCGAGUCCCCUACGGAACG [A14U C27G G52A G63C], the yeast fitness is no more than 0.5.

Turning to GUUCCGUUGGCGUUAUGGUAACGCGUCUACCUCCUAAGGAGAAGACUGAGGGUUCGAGUCCCGUACGGAACG [A14U C29A C49A], the yeast fitness is no more than 0.5. To GUUCCGUUGGCGUUAUGGUAACGCGUAUCCCUCCUAAGGAGAAGACUGCGGGUUCGAGUCCCGUACGGAACG [A14U C27A] belongs 0.76; to GUUCCGUUGGCGUUAUGGUAACGCGUUUCCCUCCUAAGGAGAAGACUGCGGGUUCGAGUCCCGUACGGAACG [A14U C27U], 0.594; to GUUCCGUUGGCGUUAUGGUAACGCGUCUCACUCCUAAGGAGAAGACUGCGGGUUCGAGUCCCGUAUGGAGCG [A14U C30A C66U A70G], 0.64. In the case of GUUCCGUUGGCGUUAUGGUAACGCGUCUGCCUCCUAAGGAGAAGACUGCGGGUUGGAGUCCCGUACGGGGCG [A14U C29G C55G A69G A70G] it was no more than 0.5; in that of GUUCCGUUGGCGUUAUGGUAACGCGUGUCCCUCCUGAGGAGAAGAAUGCGGGUUCGAGACCCGUACGGAACG [A14U C27G A36G C46A U59A], 0.52. To GUUCCGUUGGCGUUAUGGUAACGGGUCUCCCUCCUAAGGAAAAAACUGCGGGUUCGAGUCUCGUACGGAACG [A14U C24G G41A G44A C61U] belongs no more than 0.5; to GUUCCGUUGGCGUUAUGGUAACGCGUCUCCAUCCUAAGGAGAAGACUGCGGGUUCGAGUACCGUACGGAACG [A14U C31A C60A], 0.514. In the case of GUUCCGUUGGCGUUAUGGUAACGCGUCUCCCUCGUAAGGAGACGACUGCGGGUUCGAGUCCAGUACGGAUCG [A14U C34G A43C C62A A70U], the yeast fitness is no more than 0.5. In the case of GUUCCGUUGGCGUUAUGGUAACGGGUCUCCCUCCUAAGGAAAAAACUGCGGGAUCGAGUCCCGUACGGAACG [A14U C24G G41A G44A U53A] it was 0.55; in that of GUUCCGUUGGCGUUAUGGUAACGGGGCUCCCUCCUAAGGAGAAGACUGCGGGUUCCAGUCCCGUACGGAACG [A14U C24G U26G G56C], no more than 0.5. Take GUUCCGUUGGCGUUAUGGUAACGCGUCUCCCUCGUAAGGAGAAGACUGCGGGUUCGAGUCACGUACGGAACG [A14U C34G C61A]: the yeast fitness was no more than 0.5. To GUUCCGUUGGCGUUAUGGUAACGCGUCUCGCUCCUAAGGAGAAGACUGCGGGUUUGAGUCCCGUACGGAACG [A14U C30G C55U] belongs no more than 0.5; to GUUCCGUUGGCGUUAUGGUAACGCGUCUCUCUCCUAAGGAGGAGACUGCGGGUUCGAGUCCCGUAGGGAACG [A14U C30U A42G C66G], no more than 0.5. Consider GUUCCGUUGGCGUUAUGGUAACGCGUCUCCCUCUUAAGCAGAAGACUGCGGGUUCGAGUCCCGUACGGAACG [A14U C34U G39C], for which the yeast fitness was 0.56.

For the variant GUUCCGUUGGCGUUAUGGUAACGCGUGUCCCUCCUAAGGAGAAGACUGCGGGUUCGAGUCCCGUAUGGAACG [A14U C27G C66U], the yeast fitness was no more than 0.5.

In the case of GUUCCGUUGGCGUUAUGGUAACGCGUCUCCAUCCUAAGGAGAAGACUGCGGGUUCGAGUCCCGUACGGAACG [A14U C31A], the yeast fitness worked out at 0.544. To GUUCCGUUGGCGUUAUGGUAACGUGUCUCCCUACUAAGGAGAACACCGCGGGUUCGAGUGCCGUACGGAACG [A14U C24U C33A G44C U47C C60G] belongs no more than 0.5. Take GUUCCGUUGGCGUUAUGGUAACGCGUGUCCCUCAUAAGGAGAAGACUGCGGGUUCGAGUCUCGUAGGGUACG [A14U C27G C34A C61U C66G A69U]: the yeast fitness was no more than 0.5. In the case of GUUCCGUUGGCGUUAUGGUAACGCGUCUCCCUCGUACGGAGAAGACUGCGGGUUCGAGUCCUGUACGGAACG [A14U C34G A37C C62U], the yeast fitness is no more than 0.5. In the case of GUUCCGUUGGCGUUAUGGUAACGCGUCUCCAUCCUAAGGAGAAGACUGCGGGUUCGAGUCACGUACGGAACG [A14U C31A C61A] it was no more than 0.5; in that of GUUCCGUUGGCGUUAUGGUAACGCGUCUGCCUCCUAAGGAGAAGACUGCGGGUUCGAGUCCCGUACAGAACG [A14U C29G G67A], 0.542. To GUUCCGUUGGCGUUAUGGUAACGCGUCUACCUCCUAAGGAGAAGACUGCGGGUACGAGACCCGUACGGAACG [A14U C29A U54A U59A] belongs 0.574; to GUUCCGUUGGCGUUAUGGUAACGCGUCUCCCUACUAAGGAGCAGACUGCGGAUUCGAGUCCCGUACGGAACG [A14U C33A A42C G52A], 0.515.

With GUUCCGUUGGCGUUAUGGUAACGCGUCUCCCUCGUACGGAGAAGACUGCGGGUUCGAGUCCCGUACGGAACG [A14U C34G A37C], the yeast fitness is no more than 0.5. To GUUCCGUUGGCGUUAUGGUAACGCGUCUCCCUCUUAAGGUGAAGACUGCCGGUUCGAGUCCCGUACGGAACG [A14U C34U A40U G50C] belongs no more than 0.5; to GUUCCGUUGGCGUUAUGGUAACGCGUCUGCCUCGUAAGGAGAAGACUGCGGGUUCGAGUCCCGUACGGAACG [A14U C29G C34G], no more than 0.5.

GUUCCGUUGGCGUUAUGGUAACGCGUCUGCCUCCUAAGGAGAAGACUGCGGGUUCGAGUCCUGUACGGAACG [A14U C29G C62U]: the yeast fitness is no more than 0.5. In the case of GUUCCGUUGGCGUUAUGGUAACGCGUCUCGCUACUAAGGAGAAGACUGCGGGUUCGAGUCCCGUACGGAACG [A14U C30G C33A] it was 0.529; in that of GUUCCGUUGGCGUUAUGGUAACGCGUCUUCCUCCUAUGGAAAAGACUGCGGGUUCGAGUCCCGUACGGAACG [A14U C29U A37U G41A], no more than 0.5; in that of GUUCCGUUGGCGUUAUGGUAACGCGUCUCUCUCCUAAGGAGAAGACUGCGGGUUCGAGACCCGUACGGAACG [A14U C30U U59A], no more than 0.5. In the case of GUUCCGUUGGCGUUAUGGUAACGCGUCUCCCUACUAAGGAGAAGACUGCGGGUUCGAGUCCCGUACGGGACG [A14U C33A A69G] it was 0.742. In the case of GUUCCGUUGGCGUUAUGGUAACGCGUCUCCCUCGUAAGGAGAUGAAUGCGGGUUCGAGUCCUGUACGGCACG [A14U C34G A43U C46A C62U A69C] it was no more than 0.5; in that of GUUCCGUUGGCGUUAUGGUAACGCGUCUUCCUCCUAAGGAGAAGACUGCGGGUUUGAGUCCCGUACGGAACG [A14U C29U C55U], no more than 0.5.

These data come from the RNAGym collection of RNA variant scans (doi:10.1126/science.aae0568).
